The nature of data set [1]: Octanol-phosphate buffered saline distribution coefficient, log D of compound at pH 7.4 at 1 mg shake for 30 mins and measured after 48 hrs by HPLC analysis. Format: physicochemical.
Data set [2] is described as follows: Stability of the compound in PBS buffer at pH 7.4 at 10^-5 M measured 5 min for 60 mins in presence of glutathione by UV-Vis spectrophotometric analysis. In kind it is physicochemical. The following applies: pH 7.4, 1 h, 10 µM.
For data set [3], the system named is GL261. As to the kind of experiment: Induction of morphological changes in mouse GL261 cells assessed as increase in cell circularity at 10 uM incubated for 48 hrs by Hoechst 33258 staining based fluorescence microscopic analysis. In kind it is functional. Summed up: (§1)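 After 48 h exposure, GL261 cells on coverslips fixed in 4% paraformaldehyde, permeabilized (0.1% Triton X-100), blocked 30 min, stained with Alexa Fluor-594 phalloidin and Hoechst 33258; ten random fields at 630×; circularity (4π·area/perimeter²) and aspect ratio traced manually on ≥120 cells per condition; three independent experiments.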

Data set [4] can be described thus: Stability of compound in PBS buffer at pH 7.4 at 10^-5 M measured 5 min for 60 mins in presence of N-acetylcysteine by UV-Vis spectrophotometric analysis. Format: physicochemical. Particulars: pH 7.4, 1 h, 10 µM.
The subject of data set [5] is GL261. Kind of data set: Induction of apoptosis in mouse GL261 cells assessed as reduction in cell viability at 10 uM incubated for 48 hrs by annexinV-PE/7-AAD staining based flow cytometric analysis. In kind it is functional. Summed up: (§2)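 GL261 cells exposed 48 h; trypsinized adherent cells combined with medium cells, pelleted, resuspended in PBS/1% BSA, stained with annexin V-PE/7-AAD; flow cytometry gating viable (both negative), early apoptotic (annexin+/7-AAD−), late apoptotic/dead (both positive); two readings per sample; three independent experiments in duplicate.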
A general note: Flow cytometry measures light scatter and fluorescence of single cells or particles in a stream.

Data set [6] in a line: Stability in 80% human plasma assessed as half life by HPLC analysis. In kind it is ADME, cell-free. Summed up:
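Plasma pooled from 13 donors (heparin), stored at −18 °C, thawed slowly, diluted to 80% v/v with 10 mM PBS pH 7.4 at 37 °C; compound added from 10 mM acetonitrile stock; aliquots taken over time, centrifuged 12000 rpm 10 min, supernatant analyzed by HPLC for half-life; duplicate or triplicate runs.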

Data set [7] can be described thus: Stability of the compound in PBS buffer at pH 7.4 assessed as half life by HPLC analysis. Format: physicochemical.
Data set [8] deals with GL261. As to the kind of experiment: Induction of apoptosis in mouse GL261 cells assessed as increase in early apoptotic cells at 10 uM incubated for 48 hrs by annexinV-PE/7-AAD staining based flow cytometric analysis. Format: functional, cell-based. A digest of the protocol: as §2
Data set [9] has as its system SH-SY5Y. As to the kind of experiment: Induction of apoptosis in human SH-SY5Y cells assessed as increase in early apoptotic cells at 10 uM incubated for 48 hrs by annexinV-PE/7-AAD staining based flow cytometric analysis. Format: functional, cell-based. Summed up:
(§3)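 SH-SY5Y cells grown on poly-D-lysine/laminin, differentiated 7 days with 10 µM retinoic acid, then exposed 48 h. Adherent plus floating cells pooled, resuspended in PBS/1% BSA, stained annexin V-PE/7-AAD and counted by flow cytometry into viable, early apoptotic, late apoptotic/necrotic; two readings per sample; three independent experiments in duplicate.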

The subject of data set [10] is SH-SY5Y. Kind of data set: Induction of apoptosis in human SH-SY5Y cells assessed as increase in late necrotic cells at 10 uM incubated for 48 hrs by annexinV-PE/7-AAD staining based flow cytometric analysis. In kind it is functional, cell-based. Summed up: as §3
Data set [11] has as its target T1, Histone deacetylase (Homo sapiens) (UniProt Q13547+O15379+Q9UBN7+Q92769+Q9UQL6+Q8WUI4+Q9BY41+Q96DB2+P56524+Q9UKV0+Q969S8). Kind of data set: Inhibition of HDAC in human HeLa nuclear extract assessed as enzyme residual activity at 100 uM using Boc-Lys(acetyl)-AMC as substrate and measured after 15 mins by fluorescence assay relative to control. Format: cell-free. A digest of the protocol:
(§4)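 Fluorometric HDAC activity kit with HeLa nuclear extract as enzyme source; compounds from 20 mM DMSO stock, tested in duplicate. Deacetylated substrate treated with lysine developer; fluorescence read after 15 min at ex 360/em 460 nm.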

A short description of data set [12]: Induction of alkylation in 5'-GGGAGA-3' single stranded DNA (unknown origin) at ssDNA to compound concentration ratio of 1:3 to 1:250M incubated for 7 days by ESI-MS analysis. A digest of the protocol:
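Single-stranded oligonucleotide incubated with the compound in 10 mM ammonium bicarbonate buffer, pH 8.3, at 37 °C. Aliquots were taken at intervals and extracted three times with ethyl acetate, then centrifuged. The aqueous phase was analysed by flow-injection ESI(−) HRMS in 50:50 water/acetonitrile with 0.1% formic acid. Run in triplicate.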

For data set [13], the system named is GL261. Kind of data set: Antiinvasive activity in mouse GL261 cells assessed as reduction in cell migration at 10 uM preincubated for 48 hrs and measured after 6 hrs by giemsa staining based Boyden chamber assay. In kind it is functional.
For data set [14], the target named is T1, Histone deacetylase (Homo sapiens). Kind of data set: Inhibition of HDAC in human HeLa nuclear extract assessed as enzyme residual activity at 6.25 uM using Boc-Lys(acetyl)-AMC as substrate and measured after 15 mins by fluorescence assay relative to control. In kind it is cell-free. Summed up:
as §4

For data set [15] the target is unchanged. As to the kind of experiment: Inhibition of HDAC in human HeLa nuclear extract assessed as enzyme residual activity at 25 uM using Boc-Lys(acetyl)-AMC as substrate and measured after 15 mins by fluorescence assay relative to control. In kind it is cell-free. A digest of the protocol:
as §4

Data set [16] deals with GL261. Kind of data set: Cytotoxicity against mouse GL261 cells assessed as reduction in cell viability incubated for 48 hrs by MTS assay. In kind it is functional, cell-based. The following applies: GL261, 48 h. Background: Tetrazolium dyes change colour on reduction, which living cells bring about.
Data set [17] relates to SH-SY5Y. Kind of data set: Induction of apoptosis in human SH-SY5Y cells assessed as reduction in cell viability at 10 uM incubated for 48 hrs by annexinV-PE/7-AAD staining based flow cytometric analysis. In kind it is functional. A digest of the protocol: as §3
Data set [18] concerns GL261. Kind of data set: Induction of morphological changes in mouse GL261 cells assessed as decrease in cell aspect ratio at 10 uM incubated for 48 hrs by Hoechst 33258 staining based fluorescence microscopic analysis. In kind it is functional. A digest of the protocol:
as §1

The source made the active and inactive calls. The calls are words filed in the database; no cut-off is given here.

A word on the logD: it is the decadic logarithm of the distribution of all forms, ionised or not, between an organic phase and buffer at a given pH. High values mean a more lipophilic compound, low ones a more hydrophilic compound. The term half-life denotes the time in which the quantity being followed falls by half. For orientation: IC50 means the concentration that inhibits the measured activity by half.

Consider `CCCC(CCC)C(=O)N(C)/N=N/c1ccc(C#N)cc1`, for which, in data set [1], the logD at 30 min was determined as 4.84. The Stability entry in data set [2] and in [4] was “Stable” each time. Moreover, the outcome in the data set with GL261 [3], in the data set on GL261 [5], in the data set with GL261 [8], in the data set on SH-SY5Y [9], with SH-SY5Y [10] and with GL261 [13] was Active. Moreover, the result in the data set on SH-SY5Y [17] and with GL261 [18] was Active. Further, the half-life in data set [6] and in data set [7] was greater than 40 h in each case. The Activity in [11] was found to be 94.6%; in data set [14], 99.1%; in data set [15], 98%. The outcome in [12] was inactive. For the same compound, the IC50 in the data set with GL261 [16] is greater than 100 µM.
